Measured values taken from the RNAGym collection of RNA variant scans (doi:10.1126/science.aae0568).
This sample holds only a part of the variants without activity.

B1: tRNA (parent)
chain: GUUCCGUUGGCGUAAUGGUAACGCGUCUCCCUCCUAAGGAGAAGACUGCGGGUUCGAGUCCCGUACGGAACG

Variants of: B1
Assay: yeast fitness relative to wild type (ratio to wild type); higher = fitter; tRNA-Arg(CCU), competitive growth, 37 C, YPD
Outline: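 The tRNA-Arg(CCU) gene variants were made by chemical synthesis with a 3% per-site mutation rate at 69 sites and inserted at the native genomic locus of Saccharomyces cerevisiae. After pooling, the strains were competed in YPD at 37°C for 24 hours in six parallel replicates. Gene amplicons from the start population and each end population were read by 100-nucleotide paired-end sequencing, and Darwinian fitness relative to wild type was taken from genotype frequency changes. Genotypes needed ≥ 100 starting reads, and estimates < 0.5 were set to 0.5.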

Variant	yeast fitness
GAUCCGUUAGCGUAAUGGUAACGCGUCUCCCUCCUAGGGAGAAGACUGCGGGUUCGAAUCCCGUACGGAACG	≤ 0.5
GUUCCGUUGGCGUAAUGGUAACGCGUCACCCUCCUAAGGAGAAGACUGCGGGUUCGAGUCCCGUUCGGAACG	0.642
GUUCCGUUGGCGUAAAGGUAACGCGUCUCCAUCCUAAGGAGAAGACUGCGGGUUCGAGUCCCGUACGGUACG	0.62
GCUCCGUUGGCGUAAUGGUAACGCGUCUACCUCCUAAGGAGAAGACUGCGGGUUCGAGUCCCAUACGGAACG	≤ 0.5
GUUCCGUUGGCGUAAUGGUAACGCGUCUCCCUCCUAAGGAGAAGACAGCGGAUUCGAGUCCCGUACGGAACG	0.821
GUUCCGUUGGCGUAAUGGCAAUGCCUGUCCCUCCUAAGGCGAAGACUGCGGGUUCGAGUCCCGUACGGAACG	0.587
GUUCAGUUGGCGUAAUGGUAACGCGUCUCCUUUCUAAGGAGCAGACUGUGGGUUCGAGUCCCGUCCGGAACG	≤ 0.5
GUUCCGUUGGCGUAAUGGUAACGCGUCUCCCUCCUAAGGAGACGACUGCGGGUUCGAGUCCAAUAGGGGACG	≤ 0.5
GUUCCGUUGGCGUAAUGGUAACCCGUCUCCCUCCUUAGGAGAAGACUGCGGCUUCGAGUCCCGUACGGAACG	≤ 0.5
GUUCCGUUGGCAUUAUGGUAACGCGUCUCCCUCCUAAGGAGAAGACUGCGGGUUCGAGUCCCGUAAGGAGCG	≤ 0.5
GUUCCGUUGGUGUAAUGGUAACGGGUCUCCCUACUAAGGCGAAGACUGCGGGUUCGAGUCCCGUACGGAACG	0.955
GUUCCGUUGGCGUAAUGGUACCGCGUCUCCCUCCUAAGGAGAAGAUUGCGGGUUCGAGUCCCGUACGGCACG	0.668
GUUCCGUUAGCGUAAUGGUAAUGCGACUCCCUCCUAAGGAGAUGACUGCGGGUUCGAGUCCCGUUCGGAACG	≤ 0.5
GUUCCGUUGGCGUAAUGGUAACGACUCUCCCUCCUAAGGAGAAGACAGCGGGUUCGAGUCCCGUACGGAACG	≤ 0.5
GUUCCGUUGACGUAAUGGUAACGCGUCUCCCUCCUAACGAGAAGACUGCAGGUUCGAGUCCCGUACGGGACG	≤ 0.5
GUUCCGUUGGCGUAAUGGAAACGCGUCUCCCUCCUAAGGAGUAGAGUGCGGGUUCGAGUCCCGUACGGAACG	0.988
GUUCAGUUGGCGUAAUGGUAACGCGUCUCCCUCUUAAGGAGAAGACUGCGGGUUAGAGUCCCGUACGGAACG	≤ 0.5
GUUCCGUUGACGUAAUGGUAUCGCGUCUCCCUCCUAAGGAGAAGACUGCGGGAUCGAGUCCCGUACGGAACG	0.521
GUUCCCUUGGCGUAAUGGUGACGCGUCUCCCUCCUAAGGAGAAGACUGCGGGUUCGAGUCCCGUACGGAACG	0.773

Variant	yeast fitness
GUUCCGUUGGCGUAAUGGUAACGCGUCUUCCGCCUAAGGAGAUCACUGCGGGCUCGAGUCCCGUACGGAACG	≤ 0.5
GUUCCAUUGGCGUAAUGGUAACGCGUCUCCCUCCUAAGGACAAGACUGCGGGUUGGAGUCCCGUACGGAACG	0.529
GUUCCGUUGGCGUAAAGGUAACGCCUCUCCCUCCUAAGGAGAAGACUACGGGUUCGAGACCCGUACGGAACG	≤ 0.5
GUUCCGUUGGCGUAAUGGUAACGCGUCUCCCUCCUAAGGCGAAGACUGCGGGUUCGGGUCCCGUACAGAACG	0.554
GUUCCGUUGGCGUAAUGGUAACGCGUCUACCUCCUAAGGAGAAGACUGCGGGUUCGAGUCCCGUACGGUACG	0.756
GUUCCGUUGGCGUAAUGGUAAUGUGUCUCCCUCCUAAGGAGAAGGCUGCGGGUUCCAGUCCCGUACGGAACG	≤ 0.5
GUACACUUGGCGUAGAGGUAACGCGUCUCCCUCCUAAGGAGAAGACUGGGGGUUCGAGUCCCGUACGGAACG	≤ 0.5
GUUCCGUUGGCGUAAUGGUAACGAGACUCCCUCCUAAGGAGAAGACUGCGGGUUCGAGUCCCGUACGGAACG	0.57
GUUCCGUUGGCGUAAUGGUAACGCGUUUCCCUCCUAAGGAGAAGCCUGUGGGUUCAAGUCCCGUACGGAACG	≤ 0.5
GUUCCGUUGGCGUAAUGGUAACGCGUCCCCCUCCUAAGGGGAAGACUGCGGGUUCGAGUCCCGUACGGAUCG	0.603
GUUCCGUUGGCGUAAUGGUAACGCGCCUCCCUCCUAAGGAGAAGACUGCGGGUUUGAGUCCCGUACGGAACG	0.617
GUUCCGUUGCCGUAAUGGUAACGCGUCUCCCUGCUAAGGAGAGGAGUGCGGGUUCGAGUCCGGUACGGAACG	0.562
GUUCCGUUGGCGUAAUGGUACCGCGUCUCCCUCCUGAGGAGAAGACUGCGGGUUCGAGUCCCGUACCGAACG	≤ 0.5
GUUCCGUUGGCGUAAUGGUAACGCGUCUCCCUCCAAAGGAGUUGACUGCGGGUUCGAGGCCCGUACGGAACG	0.541
GCUCCGUUGGCGUAAUGGUAACCCGUCUCCGUUCUAAGGAGGAGACUGCGGGUUCGAGUCCCGUACUGAACG	≤ 0.5
GUUCCGUUGGCGUAAUGGUAACGCAUCUACCUCCUAAGGAGAAGACUGCGGGUUAGAGUCCCGUACGGAACG	0.625
GUUCCGUUGGCGUAAAGGUAACGCGUCUCCCUCCUAAGGAGAAGACUGCGGGUUCGAGUACCGUACCGAACG	≤ 0.5
GUUCCGUUGGCGUAAUGGUAACGCGUCUCCCUCCAAAGGAGAAGACUGCGGGUUCGAGUCCCGUAGGGAACG	0.599
